Values after ≈ are worked out from the molar mass of the structure shown.
Tests used:
[1] = test system: Mycobacterium tuberculosis; assay: Antimycobacterial activity against multi-drug resistant Mycobacterium tuberculosis 9449/2007 after 21 days; format: functional; details: 9449/2007, 504 h
Outline: (§1)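 M. tuberculosis strains (H37Rv and clinical MDR/XDR isolates) tested by microdilution in Šula's semisynthetic medium. Compounds were dissolved in DMSO and tested at 32 to 0.03 µM in twofold steps. Inoculum was a 1.0 McFarland suspension diluted 10-3. Plates were incubated at 37 °C and read at 14 and 21 days.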

[2] = Selectivity index, ratio of IC50 for human HepG2 cells to MIC>99 for antimycobacterial activity against multi-drug resistant Mycobacterium tuberculosis 234/2005 after 21 days; format: toxicity; details: read-out: Selectivity Index
Outline: (§2)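 SI from HepG2 IC50 and M. tuberculosis MIC. HepG2 cells: DMEM + 10% FBS + 1 mM pyruvate, 10,000/well, 48 h treatment, 0.1% DMSO and 10% SDS controls, MTS absorbance at 490 nm.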

[3] = Selectivity index, ratio of IC50 for human A431 cells to MIC>99 for antimycobacterial activity against multi-drug resistant Mycobacterium tuberculosis Praha 1 after 14 days; format: toxicity; details: read-out: Selectivity Index
[4] = Selectivity index, ratio of IC50 for human A431 cells to MIC>99 for antimycobacterial activity against multi-drug resistant Mycobacterium tuberculosis Praha 4 after 14 days; format: toxicity; details: read-out: Selectivity Index
[5] = test system: Mycobacterium tuberculosis; assay: Antimycobacterial activity against multi-drug resistant Mycobacterium tuberculosis Praha 1 after 14 days; format: functional; details: Praha 1, 336 h; outline: as §1
[6] = Selectivity index, ratio of IC50 for human A431 cells to MIC>99 for antimycobacterial activity against multi-drug resistant Mycobacterium tuberculosis 7357/1998 after 14 days; format: toxicity; details: read-out: Selectivity Index
[7] = test system: Mycobacterium tuberculosis; assay: Antimycobacterial activity against multi-drug resistant Mycobacterium tuberculosis Praha 1 after 21 days; format: functional; details: Praha 1, 504 h; outline: as §1
[8] = Selectivity index, ratio of IC50 for human HepG2 cells to MIC>99 for antimycobacterial activity against multi-drug resistant Mycobacterium tuberculosis Praha 1 after 21 days; format: toxicity; details: read-out: Selectivity Index; outline: as §2
[9] = Selectivity index, ratio of IC50 for human HepG2 cells to MIC>99 for antimycobacterial activity against multi-drug resistant Mycobacterium tuberculosis 9449/2007 after 14 days; format: toxicity; details: read-out: Selectivity Index; outline: as §2
[10] = Selectivity index, ratio of IC50 for human A431 cells to MIC>99 for antimycobacterial activity against multi-drug resistant Mycobacterium tuberculosis Praha 4 after 21 days; format: toxicity; details: read-out: Selectivity Index
Outline: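 SI from A431 IC50 and M. tuberculosis MIC. A431 cells: DMEM + 10% FBS, seeded 10,000/well, treated after 24 h for 48 h, 0.1% DMSO (100%) and 10% SDS (0%) controls, MTS absorbance at 490 nm.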

[11] = test system: Mycobacterium tuberculosis; assay: Antimycobacterial activity against multi-drug resistant Mycobacterium tuberculosis 8666/2010 after 14 days; format: functional; details: 8666/2010, 336 h; outline: as §1
[12] = test system: Mycobacterium tuberculosis; assay: Antimycobacterial activity against multi-drug resistant Mycobacterium tuberculosis 7357/1998 after 14 days; format: functional; details: 7357/1998, 336 h; outline: as §1
[13] = Selectivity index, ratio of IC50 for human HepG2 cells to MIC>99 for antimycobacterial activity against multi-drug resistant Mycobacterium tuberculosis 9449/2007 after 21 days; format: toxicity; details: read-out: Selectivity Index; outline: as §2
[14] = Selectivity index, ratio of IC50 for human HepG2 cells to MIC>99 for antimycobacterial activity against multi-drug resistant Mycobacterium tuberculosis Praha 4 after 21 days; format: toxicity; details: read-out: Selectivity Index; outline: as §2
[15] = test system: Mycobacterium tuberculosis; assay: Antimycobacterial activity against multi-drug resistant Mycobacterium tuberculosis 9449/2007 after 14 days; format: functional; details: 9449/2007, 336 h; outline: as §1
[16] = Selectivity index, ratio of IC50 for human HepG2 cells to MIC>99 for antimycobacterial activity against multi-drug resistant Mycobacterium tuberculosis 234/2005 after 14 days; format: toxicity; details: read-out: Selectivity Index; outline: as §2
[17] = test system: Mycobacterium tuberculosis; assay: microbe, parasite or virus in culture; details: 234/2005, 336 h
[18] = test system: Mycobacterium tuberculosis; assay: Antimycobacterial activity against multi-drug resistant Mycobacterium tuberculosis Praha 4 after 21 days; format: functional; details: Praha 4, 504 h; outline: as §1
[19] = Selectivity index, ratio of IC50 for human A431 cells to MIC>99 for antimycobacterial activity against multi-drug resistant Mycobacterium tuberculosis 234/2005 after 14 days; format: toxicity; details: read-out: Selectivity Index
[20] = Selectivity index, ratio of IC50 for human A431 cells to MIC>99 for antimycobacterial activity against multi-drug resistant Mycobacterium tuberculosis Praha 1 after 21 days; format: toxicity; details: read-out: Selectivity Index
[21] = Selectivity index, ratio of IC50 for human A431 cells to MIC>99 for antimycobacterial activity against multi-drug resistant Mycobacterium tuberculosis 9449/2007 after 21 days; format: toxicity; details: read-out: Selectivity Index
[22] = Selectivity index, ratio of IC50 for human A431 cells to MIC>99 for antimycobacterial activity against multi-drug resistant Mycobacterium tuberculosis 9449/2007 after 14 days; format: toxicity; details: read-out: Selectivity Index
[23] = test system: Mycobacterium tuberculosis; assay: Antimycobacterial activity against multi-drug resistant Mycobacterium tuberculosis 7357/1998 after 21 days; format: functional; details: 7357/1998, 504 h; outline: as §1
[24] = Selectivity index, ratio of IC50 for human A431 cells to MIC>99 for antimycobacterial activity against multi-drug resistant Mycobacterium tuberculosis 8666/2010 after 14 days; format: toxicity; details: read-out: Selectivity Index
[25] = test system: Mycobacterium tuberculosis; assay: Antimycobacterial activity against multi-drug resistant Mycobacterium tuberculosis Praha 4 after 14 days; details: Praha 4, 336 h
[26] = Selectivity index, ratio of IC50 for human HepG2 cells to MIC>99 for antimycobacterial activity against multi-drug resistant Mycobacterium tuberculosis Praha 4 after 14 days; format: toxicity; details: read-out: Selectivity Index; outline: as §2
[27] = test system: Mycobacterium tuberculosis; assay: Antimycobacterial activity against multi-drug resistant Mycobacterium tuberculosis 8666/2010 after 21 days; format: functional; details: 8666/2010, 504 h; outline: as §1
[28] = test system: Mycobacterium tuberculosis; assay: Antimycobacterial activity against multi-drug resistant Mycobacterium tuberculosis 234/2005 after 21 days; format: functional; details: 234/2005, 504 h; outline: as §1
[29] = Selectivity index, ratio of IC50 for human A431 cells to MIC>99 for antimycobacterial activity against multi-drug resistant Mycobacterium tuberculosis 234/2005 after 21 days; format: toxicity; details: read-out: Selectivity Index
[30] = Selectivity index, ratio of IC50 for human HepG2 cells to MIC>99 for antimycobacterial activity against multi-drug resistant Mycobacterium tuberculosis 7357/1998 after 21 days; format: toxicity; details: read-out: Selectivity Index; outline: as §2
[31] = Selectivity index, ratio of IC50 for human A431 cells to MIC>99 for antimycobacterial activity against multi-drug resistant Mycobacterium tuberculosis 7357/1998 after 21 days; format: toxicity; details: read-out: Selectivity Index
[32] = Selectivity index, ratio of IC50 for human HepG2 cells to MIC>99 for antimycobacterial activity against multi-drug resistant Mycobacterium tuberculosis Praha 1 after 14 days; format: toxicity; details: read-out: Selectivity Index; outline: as §2
[33] = Selectivity index, ratio of IC50 for human HepG2 cells to MIC>99 for antimycobacterial activity against multi-drug resistant Mycobacterium tuberculosis 8666/2010 after 14 days; format: toxicity; details: read-out: Selectivity Index; outline: as §2
[34] = Selectivity index, ratio of IC50 for human A431 cells to MIC>99 for antimycobacterial activity against multi-drug resistant Mycobacterium tuberculosis 8666/2010 after 21 days; format: toxicity; details: read-out: Selectivity Index
[35] = Selectivity index, ratio of IC50 for human HepG2 cells to MIC>99 for antimycobacterial activity against multi-drug resistant Mycobacterium tuberculosis 8666/2010 after 21 days; format: toxicity; details: read-out: Selectivity Index; outline: as §2
[36] = Selectivity index, ratio of IC50 for human HepG2 cells to MIC>99 for antimycobacterial activity against multi-drug resistant Mycobacterium tuberculosis 7357/1998 after 14 days; format: toxicity; details: read-out: Selectivity Index; outline: as §2

Structure (SMILES): O=[N+]([O-])c1cc(-c2nnc(SCc3ccccc3)n2Cc2ccccc2)cc(C(F)(F)F)c1
- MIC99 [1]: 0.06 µM (≈ 0.0282 µg/mL)
- selectivity ratio at 504 h [2]: > 100
- selectivity ratio at 336 h [3]: > 100
- selectivity ratio at 336 h [4]: > 100
- MIC99 [5]: 0.06 µM (≈ 0.0282 µg/mL)
- selectivity ratio at 336 h [6]: > 100
- MIC99 [7]: 0.06 µM (≈ 0.0282 µg/mL)
- selectivity ratio at 504 h [8]: > 100
- selectivity ratio at 336 h [9]: > 100
- selectivity ratio at 504 h [10]: > 100
- MIC99 [11]: 0.06 µM (≈ 0.0282 µg/mL)
- MIC99 [12]: 0.06 µM (≈ 0.0282 µg/mL)
- selectivity ratio at 504 h [13]: > 100
- selectivity ratio at 504 h [14]: > 100
- MIC99 [15]: 0.125 µM (≈ 0.0588 µg/mL)
- selectivity ratio at 336 h [16]: > 100
- MIC99 [17]: 0.06 µM (≈ 0.0282 µg/mL)
- MIC99 [18]: 0.06 µM (≈ 0.0282 µg/mL)
- selectivity ratio at 336 h [19]: > 100
- selectivity ratio at 504 h [20]: > 100
- selectivity ratio at 504 h [21]: > 100
- selectivity ratio at 336 h [22]: > 100
- MIC99 [23]: 0.06 µM (≈ 0.0282 µg/mL)
- selectivity ratio at 336 h [24]: > 100
- MIC99 [25]: 0.06 µM (≈ 0.0282 µg/mL)
- selectivity ratio at 336 h [26]: > 100
- MIC99 [27]: 0.125 µM (≈ 0.0588 µg/mL)
- MIC99 [28]: 0.06 µM (≈ 0.0282 µg/mL)
- selectivity ratio at 504 h [29]: > 100
- selectivity ratio at 504 h [30]: > 100
- selectivity ratio at 504 h [31]: > 100
- selectivity ratio at 336 h [32]: > 100
- selectivity ratio at 336 h [33]: > 100
- selectivity ratio at 504 h [34]: > 100
- selectivity ratio at 504 h [35]: > 100
- selectivity ratio at 336 h [36]: > 100

— ChEMBL document CHEMBL4373711, “Development of 3,5-Dinitrophenyl-Containing 1,2,4-Triazoles and Their Trifluoromethyl Analogues as Highly Efficient Antitubercular Agents Inhibiting Decaprenylphosphoryl-β-d-ribofuranose 2'-Oxidase” (J Med Chem, 2019)
